Assay results from ChEMBL document CHEMBL1126919, “Analyses of ligand binding in five endothiapepsin crystal complexes and their use in the design and evaluation of novel renin inhibitors” (J Med Chem, 1993).

Key:
[1] = Binding affinity of compound against endothiapepsin
Method in brief: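 Reactions at 37 °C in 0.1 M sodium formate pH 3.5 with 4% DMSO (inhibitor stocks in DMSO). Enzyme preincubated 3 min at 37 °C. Initial rates taken at six substrate levels (0.8Km–10Km), then at ≥3 substrate levels after preincubation with ≥2 inhibitor concentrations. Ki fitted by Marquardt analysis to competitive-inhibition equation.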

Renin = target: T1, Renin (Homo sapiens, UniProt P00797); experiment: Inhibitory concentration of compound against renin human plasma; format: cell-free
T1 sequence (P00797 whole entry): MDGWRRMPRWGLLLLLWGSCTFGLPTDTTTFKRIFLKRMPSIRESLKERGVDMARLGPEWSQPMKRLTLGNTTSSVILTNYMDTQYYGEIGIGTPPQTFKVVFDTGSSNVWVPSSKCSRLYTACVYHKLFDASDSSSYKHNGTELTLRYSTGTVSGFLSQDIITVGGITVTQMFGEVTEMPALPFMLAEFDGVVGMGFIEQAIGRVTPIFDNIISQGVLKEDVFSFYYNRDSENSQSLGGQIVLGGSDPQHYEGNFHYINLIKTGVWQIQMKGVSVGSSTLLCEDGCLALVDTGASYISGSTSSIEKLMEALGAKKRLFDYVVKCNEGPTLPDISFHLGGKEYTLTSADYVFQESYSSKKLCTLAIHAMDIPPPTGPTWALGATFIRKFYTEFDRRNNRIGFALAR

Renin (Homo sapiens) [2] = target: T2, Renin (Homo sapiens) (UniProt P00797); experiment: Percent inhibition of compound against renin human plasma at 10 e-6 M; format: cell-free
T2 sequence (whole entry): T1 sequence (P00797 whole entry)

Renin (Homo sapiens) [3] = target: T2, Renin (Homo sapiens); experiment: Percent inhibition of compound against renin monkey plasma at 10e-6 M; format: cell-free; conditions: Cercopithecidae, target entry is the homologue from another species
Method in brief: (§1)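 Renin activity in monkey plasma, with inhibition measured as angiotensin I generated, quantified by radioimmunoassay following Haber's method.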

Renin (Homo sapiens) [4] = target: T2, Renin (Homo sapiens); experiment: Percent inhibition of compound against renin monkey plasma at 10 e-6 M; conditions: Cercopithecidae, target entry is the homologue from another species
Renin (Homo sapiens) [5] = target: T2, Renin (Homo sapiens); experiment: Percent inhibition of compound against renin monkey plasma at 10E-6 M; format: cell-free; conditions: Cercopithecidae, target entry is the homologue from another species; method in brief: as §1

Ki [1] [nM] | IC50 (Renin) [nM] | SMILES | further results
240 | 170 | CCC(C)CNC(=O)C(CC(C)C)CC(O)C(CC1CCCCC1)NC(=O)C(Cc1c[nH]cn1)NC(=O)C(Cc1cccc2ccccc12)Cc1cccc2ccccc12 (stereo unspecified) | –
110 | – | CCC(C)CNC(=O)CP(=O)(O)C(CC(C)C)NC(=O)C(Cc1c[nH]cn1)NC(=O)C(Cc1ccccc1)NC(=O)OC(C)(C)C (stereo unspecified) | inhibition (Renin (Homo sapiens) [2]): 3.3%
16000 | 22 | CC(C)CC(NC(=O)CC(O)C(CC1CCCCC1)NC(=O)CCC(O)C(Cc1ccccc1)NC(=O)OC(C)(C)C)C(=O)NCc1cccc(CN)c1 (stereo unspecified) | –
– | – | CC(C)CC(O)C(O)C(CC1CCCCC1)NC(=O)c1cc(NC(=O)CSc2ccccc2)ccc1CO (stereo unspecified) | inhibition (Renin (Homo sapiens) [3]): 4.4%
– | – | COC(=O)C(C)(NC(=O)C(Cc1ccccc1)NS(=O)(=O)N1CCOCC1)C(=O)NC(CC1CCCCC1)C(O)C(O)CC(C)C (stereo unspecified) | inhibition (Renin (Homo sapiens) [4]): 4.4%
– | – | CC(C)CC(O)C(O)C(CC1CCCCC1)NC(=O)c1cccc(NC(=O)CSc2ccccc2)c1 (stereo unspecified) | inhibition (Renin (Homo sapiens) [5]): 12.6%
– | 25 | CCC(C)CNC(=O)CC(O)C(CC(C)C)NC(=O)C(CCCC/N=C(/S)NC)NC(=O)C(Cc1ccccc1)NS(=O)(=O)N(C)C (stereo unspecified) | –
6.5 | – | CCSC(NC(=O)[C@H](Cc1ccccc1)NS(=O)(=O)N1CCOCC1)C(=O)N[C@@H](CC1CCCCC1)[C@@H](O)[C@@H](O)CC(C)C (stereo partly specified) | –
